Experimental data from ChEMBL document CHEMBL1126202, “Dual-action penems and carbapenems” (J Med Chem, 1992).
In brackets after ≈: the same amount, converted by molar mass.

How the values were obtained:
[1] = system: Escherichia coli; experiment: In vitro antibacterial activity against Escherichia coli TEM-1 (constitutive beta-lactamase producer); format: functional
In short: (§1)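 MIC was determined by agar dilution on Mueller-Hinton agar. Serial 2-fold aqueous dilutions were diluted 10-fold in agar to give final concentrations of 128 to 0.0156 μg/mL. Plates were inoculated by Steers replicator with overnight broth cultures diluted 100-fold.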

[2] = system: Bacteroides thetaiotaomicron; experiment: (§2) In vitro antibacterial activity against Bacteroides thetaiotaomicron 62B; format: functional
In short: (§3)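 Anaerobic MICs were determined in microtiter plates in Schaedler's broth supplemented with coenzyme I and hemin. Incubation was under an oxygen-free hydrogen-carbon dioxide atmosphere.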

[3] = system: Hathewaya histolytica; experiment: In vitro antibacterial activity against clostridium histolyticum 503-86; format: functional
In short: (§4)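 Anaerobic MIC, run in microtiter plates in Schaedler's broth supplemented with coenzyme I and hemin. Incubated in an oxygen-free hydrogen–carbon dioxide atmosphere.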

[4] = system: Klebsiella pneumoniae; experiment: In vitro antibacterial activity against klebsiella pneumoniae A; format: functional
In short: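 Agar-dilution MIC on Mueller-Hinton agar. Serial 2-fold dilutions were made in water, giving final agar concentrations of 128 to 0.0156 μg/mL. Inoculum was an overnight broth culture diluted 100-fold, applied with a multipoint replicator.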

[5] = system: Bacteroides fragilis; experiment: In vitro antibacterial activity against Bacteroides fragilis F117A; format: functional
In short: (§5)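 MIC by broth dilution in microtiter plates, run in an oxygen-free hydrogen–carbon dioxide atmosphere. Medium: Schaedler's broth with coenzyme I and hemin added.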

[6] = system: Staphylococcus aureus; experiment: In vitro antibacterial activity against Staphylococcus aureus 67(methicillin resistant); format: functional
In short: (§6)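 MIC by agar dilution on Mueller-Hinton agar. Compounds were serially 2-fold diluted in water, final 128 to 0.0156 μg/mL in agar. Inoculum: overnight broth culture diluted 100-fold, applied with a Steers replicator.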

[7] = system: Staphylococcus aureus; experiment: (§7) In vitro antibacterial activity against Staphylococcus aureus 753 (constitutive beta-lactamase producer); format: functional; in short: as §6
[8] = system: Clostridioides difficile; experiment: In vitro antibacterial activity against Clostridium difficile 651; format: functional
[9] = system: Enterobacter cloacae; experiment: In vitro antibacterial activity against enterobacter cloacae P99 (constitutive beta-lactamase producer); format: functional; in short: as §1
[10] = system: Pseudomonas aeruginosa; experiment: microbe, parasite or virus in culture
[11] = system: Serratia marcescens; experiment: In vitro antibacterial activity against serratia marcescens SM (constitutive beta-lactamase producer); format: functional; in short: as §1
[12] = system: Staphylococcus aureus; experiment: In vitro antibacterial activity against staphylococcus aureus smith; format: functional; in short: as §1
[13] = system: Clostridium perfringens; experiment: In vitro antibacterial activity against Clostridium perfringens 13424; format: functional; in short: as §5
[14] = system: Citrobacter freundii; experiment: In vitro antibacterial activity against citrobacter freundii BS-16 (constitutive beta-lactamase producer); format: functional; in short: as §1
[15] = system: Clostridioides difficile; experiment: In vitro antibacterial activity against Clostridium difficile 701; format: functional
[16] = system: Streptococcus pneumoniae; experiment: In vitro antibacterial activity against streptococcus pneumoniae 6301; format: functional
In short: (§8)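 Streptococcal MICs were determined by agar dilution on brain heart infusion agar supplemented with 20 units/mL bovine liver catalase. Final concentrations were 128 to 0.0156 μg/mL from 2-fold dilutions. Inocula were overnight broth cultures diluted 100-fold, applied by Steers replicator.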

[17] = system: Proteus vulgaris; experiment: In vitro antibacterial activity against proteus vulgaris ATCC 6380 (constitutive beta-lactamase producer); format: functional
In short: (§9)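 Proteus MICs were determined by agar dilution on Mueller-Hinton agar containing 3% agar. Serial 2-fold dilutions gave final concentrations of 128 to 0.0156 μg/mL. Plates were replicator-inoculated with 100-fold-diluted overnight broth cultures.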

[18] = system: Bacteroides fragilis; experiment: In vitro antibacterial activity against bacteroides fragilis S2; format: functional; in short: as §4
[19] = system: Escherichia coli; experiment: In vitro antibacterial activity against Escherichia coli 257; format: functional
[20] = system: Pseudomonas aeruginosa; experiment: (§10) In vitro antibacterial activity against Ps. aeruginosa 18SH (constitutive beta-lactamase producer)
[21] = system: Proteus mirabilis; experiment: (§11) In vitro antibacterial activity against Proteus mirabilis 90; format: functional
In short: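 MIC by agar dilution on Mueller-Hinton agar containing 3% agar. Compounds were serially 2-fold diluted in water, final 128 to 0.0156 μg/mL in agar. Inoculum: overnight broth culture diluted 100-fold, applied with a Steers replicator.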

[22] = system: Streptococcus pyogenes; experiment: In vitro antibacterial activity against Streptococcus pyogenes 4; format: functional; in short: as §8
[23] = system: Klebsiella pneumoniae; experiment: In vitro antibacterial activity against Klebsiella pneumoniae A; format: functional; in short: as §1
[24] = system: Staphylococcus aureus; experiment: as §7; format: functional; in short: as §1; remark: listed apart in the source
[25] = system: Citrobacter freundii; experiment: In vitro antibacterial activity against Citrobacter freundii BS-16 (constitutive beta-lactamase producer); format: functional; in short: as §1
[26] = system: Bacteroides thetaiotaomicron; experiment: as §2
[27] = system: Serratia marcescens; experiment: In vitro antibacterial activity against Serratia marcescens SM (constitutive beta-lactamase producer); format: functional; in short: as §1
[28] = system: Proteus mirabilis; experiment: as §11; format: functional; in short: as §9; remark: listed apart in the source
[29] = system: Streptococcus pneumoniae; experiment: In vitro antibacterial activity against Streptococcus pneumoniae 6301; format: functional; in short: as §8
[30] = system: Bacteroides thetaiotaomicron; experiment: microbe, parasite or virus in culture
[31] = system: Bacteroides fragilis; experiment: In vitro antibacterial activity against Bacteroides fragilis S2; format: functional; in short: as §3
[32] = system: Pseudomonas aeruginosa; experiment: In vitro antibacterial activity against Pseudomonas aeruginosa 8780; format: functional; in short: as §1
[33] = system: Pseudomonas aeruginosa; experiment: as §10; format: functional; in short: as §1
[34] = system: Escherichia coli; experiment: In vitro antibacterial activity against Escherichia coli 25922; format: functional; in short: as §1
[35] = system: Escherichia coli; experiment: In vitro antibacterial activity against Escherichia coli UB1005 (nalidixic acid-resistant strain); format: functional; in short: as §1
[36] = system: Escherichia coli; experiment: Effect on replication DNA biosynthesis in Escherichia coli H560 (permeabilised cells).; format: functional, organism-based
In short: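 Toluene-permeabilized E. coli H560 cells were used. Replicative DNA synthesis was measured as ATP-dependent [3H]thymidine incorporation into trichloroacetic acid-insoluble material. IC50 is the concentration giving 50% inhibition.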

[37] = Stability in pH 7.4 phosphate buffer at 37 degree C; format: physicochemical
In short: (§12)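 Compounds were held in pH 7.4 phosphate buffer at 37 °C and monitored by reverse-phase HPLC on a PRP-1 column with UV detection at 275–286 nm. The mobile phase was 0.01 M tetradecyltrimethylammonium bromide in pH 8.2 phosphate/acetonitrile. Product-peak decline was followed to at least 50%, and half-life was taken from semilogarithmic plots.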

[38] = Stability in pH 7.4 phosphate buffer at 37 degree C.; format: physicochemical; in short: as §12
[39] = system: Pseudomonas aeruginosa; experiment: In vitro antibacterial activity against Pseudomonas aeruginosa 18SH (constitutive beta-lactamase producer); format: functional; in short: as §1

SMILES	MIC [1]	MIC [2]	MIC [4]	MIC [5]	MIC [6]	MIC [7]	MIC [9]	MIC [11]	MIC [12]	MIC [13]	MIC [14]	MIC [15]	MIC [16]	MIC [17]	MIC [18]	MIC [19]	MIC [22]	MIC [28]	MIC [32]	MIC [33]	further results
C[C@@H](O)[C@H]1C(=O)N2C(C(=O)O)=C(SCCNC=N)C[C@H]12.O	0.25 µg/mL	> 128 µg/mL	0.125 µg/mL	2 µg/mL	32 µg/mL	64 µg/mL	0.25 µg/mL	0.25 µg/mL	< 0.0156 µg/mL	< 0.125 µg/mL	2 µg/mL	4 µg/mL	< 0.0156 µg/mL	1 µg/mL	< 0.125 µg/mL	0.125 µg/mL	< 0.0156 µg/mL	–	–	–	MIC [3]: < 0.125 µg/mL; MIC [8]: 4 µg/mL; MIC [10]: 2 µg/mL; MIC [20]: 1 µg/mL; MIC [21]: 2 µg/mL
O=C(O)c1cn(C2CC2)c2cc(N3CCNCC3)c(F)cc2c1=O [CIPROFLOXACIN]	0.0156 µg/mL (≈ 0.0471 µM)	–	–	–	0.5 µg/mL (≈ 1.51 µM)	–	–	–	–	–	–	–	–	–	–	–	0.5 µg/mL (≈ 1.51 µM)	0.0625 µg/mL (≈ 0.189 µM)	–	–	MIC [23]: 0.25 µg/mL (≈ 0.754 µM); MIC [24]: 0.25 µg/mL (≈ 0.754 µM); MIC [25]: 0.0313 µg/mL (≈ 0.0945 µM); MIC [26]: > 128 µg/mL; MIC [27]: 0.0313 µg/mL (≈ 0.0945 µM); MIC [29]: 1 µg/mL (≈ 3.02 µM); MIC [30]: 0.25 µg/mL (≈ 0.754 µM); MIC [31]: 4 µg/mL (≈ 12.1 µM)
CN1CCN(c2c(F)cc3c(=O)c(C(=O)O)cn(CCF)c3c2F)CC1 [FLEROXACIN]	0.0625 µg/mL (≈ 0.169 µM)	64 µg/mL (≈ 173 µM)	0.0625 µg/mL (≈ 0.169 µM)	64 µg/mL (≈ 173 µM)	0.5 µg/mL (≈ 1.35 µM)	0.5 µg/mL (≈ 1.35 µM)	0.0313 µg/mL (≈ 0.0847 µM)	0.0625 µg/mL (≈ 0.169 µM)	0.25 µg/mL (≈ 0.677 µM)	0.5 µg/mL (≈ 1.35 µM)	0.125 µg/mL (≈ 0.338 µM)	16 µg/mL (≈ 43.3 µM)	4 µg/mL (≈ 10.8 µM)	0.0625 µg/mL (≈ 0.169 µM)	8 µg/mL (≈ 21.7 µM)	0.0313 µg/mL (≈ 0.0847 µM)	2 µg/mL (≈ 5.42 µM)	0.25 µg/mL (≈ 0.677 µM)	2 µg/mL (≈ 5.42 µM)	1 µg/mL (≈ 2.71 µM)	MIC [3]: 0.25 µg/mL (≈ 0.677 µM); MIC [8]: 16 µg/mL (≈ 43.3 µM); MIC [34]: 0.03 µg/mL (≈ 0.0812 µM); MIC [35]: 0.5 µg/mL (≈ 1.35 µM); IC50 [36]: 1 µg/mL (≈ 2.71 µM)
O=C([O-])C1=C(COC(=O)N2CCN(c3cc4c(cc3F)c(=O)c(C(=O)O)cn4C3CC3)CC2)SC2CC(=O)N12.[Na+] (stereo not given)	0.125 µg/mL	–	0.25 µg/mL	–	1 µg/mL	–	0.125 µg/mL	0.25 µg/mL	1 µg/mL	–	0.25 µg/mL	–	0.125 µg/mL	0.25 µg/mL	–	0.25 µg/mL	0.125 µg/mL	1 µg/mL	16 µg/mL	4 µg/mL	MIC [24]: 2 µg/mL; half-life [37]: 16 h; MIC [34]: 0.25 µg/mL; MIC [35]: 2 µg/mL; IC50 [36]: 2 µg/mL
C[C@@H](O)[C@H]1C(=O)N2C(C(=O)[O-])=C(COC(=O)c3cn(CCF)c4c(F)c(N5CCN(C)CC5)c(F)cc4c3=O)C[C@H]12.[Na+]	0.125 µg/mL	4 µg/mL	0.25 µg/mL	1 µg/mL	1 µg/mL	1 µg/mL	0.125 µg/mL	0.25 µg/mL	0.125 µg/mL	< 0.125 µg/mL	0.25 µg/mL	4 µg/mL	0.0157 µg/mL	0.25 µg/mL	< 0.125 µg/mL	0.125 µg/mL	0.0157 µg/mL	1 µg/mL	4 µg/mL	2 µg/mL	half-life [38]: 11 h; MIC [34]: 0.12 µg/mL; MIC [35]: 1 µg/mL; IC50 [36]: 10 µg/mL
C[C@@H](O)[C@H]1C(=O)N2C(C(=O)[O-])=C(COC(=O)N3CCN(c4cc5c(cc4F)c(=O)c(C(=O)O)cn5C4CC4)CC3)[C@H](C)[C@H]12.[K+]	0.0313 µg/mL	16 µg/mL	0.0625 µg/mL	4 µg/mL	0.5 µg/mL	0.5 µg/mL	0.0313 µg/mL	0.0625 µg/mL	0.125 µg/mL	< 0.125 µg/mL	0.0625 µg/mL	1 µg/mL	0.0313 µg/mL	0.0313 µg/mL	1 µg/mL	< 0.0156 µg/mL	0.0313 µg/mL	0.125 µg/mL	0.5 µg/mL	–	MIC [3]: < 0.125 µg/mL; MIC [8]: 4 µg/mL; half-life [37]: 5 h; MIC [39]: 0.5 µg/mL
C[C@@H](O)[C@H]1C(=O)N2C(C(=O)[O-])=C(CO)[C@H](C)[C@H]12.[K+]	0.5 µg/mL	–	0.5 µg/mL	–	32 µg/mL	32 µg/mL	0.5 µg/mL	1 µg/mL	0.125 µg/mL	–	0.5 µg/mL	–	0.0625 µg/mL	0.5 µg/mL	–	0.5 µg/mL	0.0625 µg/mL	1 µg/mL	32 µg/mL	16 µg/mL	–
